SMILES strings stand for the structures.

The test system of assay [1] is Cricetinae gen. sp. The assay can be described thus: Percent change in low-density lipoprotein cholesterol following oral administration of compound in hypercholesterolemic hamsters at 100 mg/kg/day for 14 days. It is filed as functional. A digest of the protocol:
(§1)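 Male Syrian Golden hamsters pre-fed chow plus 0.25% cholesterol for 2 weeks and kept on it. Dosed 100 mg/kg/day by oral gavage in 2% Tween 80/saline for 14 days. Serum total cholesterol and glycerol-blanked triglycerides read enzymatically; lipoproteins separated by FPLC with cholesterol measured in each fraction. % change versus vehicle controls; six per group, p < 0.05.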

Assay [2] has as its system Rattus norvegicus. As to the kind of experiment: Effect of compound on high-density lipoprotein cholesterol levels in 5th group of normal chow-fed male rats after a dose of 20 mg/kg/day. It is filed as functional, organism-based.
The test system of assay [3] is Rattus norvegicus. The assay can be described thus: Effect of compound on liver weight in 6th group of normal chow-fed male rats after a dose of 50 mg/kg/day. It is filed as functional. A digest of the protocol: (§2)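 Male Sprague–Dawley CD rats, 60–80 g, on chow with a reverse 12 h light/dark cycle. Given one oral gavage dose daily for 4 days, suspended in 1.3% Tween 80/0.25% CMC. Fasted overnight and sacrificed 24 h after the last dose for blood and liver. Serum liver enzymes read on a clinical analyzer. Six per group, mean ± SEM.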

For assay [4], the system named is Cricetinae gen. sp. As to the kind of experiment: Effect of compound on high-density lipoprotein cholesterol levels in 4th group of cholesterol-fed male hamsters at 100 mg/kg/day after 14 days of treatment. The settings on record: Mesocricetus auratus.
The subject of assay [5] is Cricetinae gen. sp. As to the kind of experiment: Effect of compound on triglycerides level in 3rd group of cholesterol-fed male hamsters at 30 mg/kg/day after 14 days of treatment. The settings on record: Mesocricetus auratus.
For assay [6], the system named is Rattus norvegicus. The assay can be described thus: Effect of compound on serum apolipoprotein A1 concentration in chow-fed male rats at a dose of 5 mg/kg/day. It is filed as functional, organism-based. The method in brief: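 Separate dose-response study in male Sprague–Dawley CD rats, 60–80 g, on chow. Oral gavage once daily for 4 days in 1.3% Tween 80 / 0.25% CMC; fasted overnight, bled 24 h after last dose. Apo-A1 by ELISA with rabbit anti-rat primary, alkaline phosphatase-conjugated anti-rabbit IgG and p-nitrophenyl phosphate substrate. HDL-C by FPLC fractionation. Mean ± SEM, six per group.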

Assay [7] relates to Cricetinae gen. sp. As to the kind of experiment: Effect of compound on alanine aminotransferase (ALT) levels in 4th group of cholesterol-fed male hamsters at 100 mg/kg/day after 14 days of treatment. The settings on record: Mesocricetus auratus.
The subject of assay [8] is Rattus norvegicus. The assay can be described thus: Effect of compound on triglycerides level in 1st group of normal chow-fed male rats after a dose of 1 mg/kg/day. The class given is functional, organism-based. The method in brief: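 Male Sprague–Dawley CD rats (60–80 g) on Purina 5001 chow with a reverse 12 h light/dark cycle. Dosed once daily by oral gavage for 4 days, suspended in 1.3% Tween 80 / 0.25% CMC. Fasted overnight and bled 24 h after the last dose. Serum TC and glycerol-blanked TG measured enzymatically; VLDL-C by FPLC fractionation with cholesterol assay. n=6, mean ± SEM.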

For assay [9], the system named is Rattus norvegicus. The assay can be described thus: Effect of compound on low-density lipoprotein cholesterol levels in 6th group of normal chow-fed male rats after a dose of 50 mg/kg/day. The class given is functional, organism-based. A digest of the protocol: (§3)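 Male Sprague–Dawley CD rats, 60–80 g, on standard chow with reverse 12 h light/dark cycle. One oral gavage dose daily for 4 days, suspended in 1.3% Tween 80 and 0.25% CMC. Fasted overnight; sacrificed 24 h after the last dose. Serum TC on clinical analyzer, lipoproteins by FPLC with cholesterol per fraction, T4 on analyzer. Mean ± SEM, six rats per group.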

For assay [10], the system named is Rattus norvegicus. The assay can be described thus: Effect of compound on thyroxine levels in 3rd group of normal chow-fed male rats after a dose of 5 mg/kg/day. The class given is functional, organism-based. A digest of the protocol: as §3
For assay [11], the system named is Cricetinae gen. sp. As to the kind of experiment: Effect of compound on low-density lipoprotein cholesterol levels in 4th group of cholesterol-fed male hamsters at 100 mg/kg/day after 14 days of treatment. The settings on record: Mesocricetus auratus.
The subject of assay [12] is Rattus norvegicus. The assay can be described thus: Effect of compound on low-density lipoprotein cholesterol levels in 7th group of normal chow-fed male rats after a dose of 100 mg/kg/day. The class given is functional, organism-based. A digest of the protocol: as §3
For assay [13], the system named is Rattus norvegicus. As to the kind of experiment: Effect of compound on alkaline phosphatase (ALKP) levels in 1st group of normal chow-fed male rats after a dose of 1 mg/kg/day. It is filed as functional, organism-based. A digest of the protocol:
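Male Sprague–Dawley CD rats (60–80 g) on standard chow under a reversed 12 h light/dark cycle. Compound was suspended in 1.3% Tween 80/0.25% CMC and given as a single daily oral gavage dose for 4 days. Rats were fasted overnight and killed 24 h after the last dose. Serum ALT, AST, ALKP and LDH were read on a clinical analyzer. Weight gain was start versus end weight. Mean ± SEM, n = 6.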

The test system of assay [14] is Rattus norvegicus. As to the kind of experiment: Effect of compound on relative liver weight in 6th group of normal chow-fed male rats after a dose of 50 mg/kg/day. The class given is functional. A digest of the protocol:
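Chow-fed male Sprague–Dawley CD rats, 60–80 g, dosed by oral gavage once daily for 4 days in 1.3% Tween 80/0.25% CMC. Fasted overnight and sacrificed 24 h after the last dose. Liver weight expressed as % of body weight at termination. Six per group, mean ± SEM.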

A short description of assay [15]: Effect on serum lipids in 5th group of normal chow-fed male rats after a dose of 20 mg/kg/day was evaluated as ratio of total plasma cholesterol levels to high-density lipoprotein cholesterol levels. It is filed as functional. The method in brief: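 Male Sprague–Dawley CD rats, 60–80 g, chow-fed, dosed by oral gavage daily for 4 days in 1.3% Tween 80/0.25% CMC. Fasted overnight, bled 24 h after the last dose. Serum total cholesterol by enzymatic reagent; HDL-C from cholesterol in FPLC fractions; TPC/HDL-C ratio calculated. Six per group, mean ± SEM.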

Assay [16] deals with Cricetinae gen. sp. The assay can be described thus: Percent change in triglycerides following oral administration of compound in hypercholesterolemic hamsters at 100 mg/kg/day for 14 days. The class given is functional. A digest of the protocol: as §1
Assay [17] has as its system Rattus norvegicus. As to the kind of experiment: Effect of compound on lactic dehydrogenase (LDH) levels in 7th group of normal chow-fed male rats after a dose of 100 mg/kg/day. The class given is functional, organism-based. The method in brief: as §2
Assay [18] concerns Cricetinae gen. sp. As to the kind of experiment: Effect of compound on liver weight in 1st group of cholesterol-fed male hamsters at 3 mg/kg/day after 14 days of treatment. The class given is functional. A digest of the protocol:
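Male Syrian Golden hamsters, 90–100 g, fed chow plus 0.25% cholesterol for 2 weeks before and throughout dosing. Compound suspended in 2% Tween 80 in saline, given by oral gavage for 14 days; vehicle controls. Fasted 4 h, last dose 2 h before sacrifice, then weighed and blood and liver collected. Liver enzymes read on a clinical analyzer. Six per group, mean ± SEM.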

In assay [19] the test system is Cricetinae gen. sp. The assay can be described thus: Percent change in high-density lipoprotein cholesterol following oral administration of compound in hypercholesterolemic hamsters at 100 mg/kg/day for 14 days. It is filed as functional. A digest of the protocol: as §1
For assay [20], the system named is Rattus norvegicus. The assay can be described thus: Effect of compound on low-density lipoprotein cholesterol levels in 4th group of normal chow-fed male rats after a dose of 10 mg/kg/day. It is filed as functional, organism-based. A digest of the protocol: as §3
The next assay deals with Mesocricetus auratus. The assay can be described thus: Effect of compound on gain in body weight in 4th group of cholesterol-fed male hamsters at 100 mg/kg/day after 14 days of treatment.
In assay [21] the test system is Cricetinae gen. sp. As to the kind of experiment: Effect of compound on total plasma cholesterol levels in 2nd group of cholesterol-fed male hamsters at 10 mg/kg/day after 14 days of treatment. The settings on record: Mesocricetus auratus.

On to `CCN1CC(=O)N(c2cc(Cl)ccc2C)C1=S`, for which the Change is given as -30.1% in the assay on Cricetinae gen. sp. [1], -34% in the assay with Cricetinae gen. sp. [16] and 43% in the assay on Cricetinae gen. sp. [19]. For the same compound, the Serum level in the assay with Rattus norvegicus [2] worked out at 58 mg/dL; in the assay with Cricetinae gen. sp. [4], 191 mg/dL; with Cricetinae gen. sp. [5], 433 mg/dL; with Rattus norvegicus [6], 72.9 mg/dL; in the assay with Rattus norvegicus [8], 18 mg/dL; with Rattus norvegicus [9], 7.1 mg/dL. Also, the Serum level in the assay with Rattus norvegicus [10] amounted to 4.23 µg/dL; with Cricetinae gen. sp. [11], 102 mg/dL; with Rattus norvegicus [12] it was 8.7 mg/dL; in the assay on Rattus norvegicus [20] it was 8.1 mg/dL; with Cricetinae gen. sp. [21], 370 mg/dL. Further, the results for the Liver weight with Rattus norvegicus [3] and with Cricetinae gen. sp. [18] were 7.3 g and 9.58 g, respectively. The Level in the assay on Cricetinae gen. sp. [7] came to 639 U l-1; in the assay on Rattus norvegicus [13] it was 312 U l-1; in the assay with Rattus norvegicus [17], 681 U l-1. This compound also showed a Relative liver weight in the assay with Rattus norvegicus [14] of 4%. The Ratio in [15] is on record as 1.44. In the assay with Mesocricetus auratus, this compound showed a Body weight of 9 g.
